66 compounds from ChEMBL document CHEMBL4706682, “Development of Novel Mitochondrial Pyruvate Carrier Inhibitors to Treat Hair Loss” (J Med Chem, 2021) can be followed below.

SMILES strings stand for the structures. Activity calls are given as the source filed them. Unless noted, no cut-off for these calls is given here.

One data set deals with MCF-10A. In words: Inhibition of MPC in human MCF-10A cells assessed as increase in cellular lactate production at 10 uM incubated for 24 to 30 hrs. The class given is cell-based. The note with it: time 24-30 hrs. In outline: (§1)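 MCF10A cells were seeded in triplicate and treated the next day with analogue or an equal volume of DMSO for 24-30 h. Lactate in the culture medium was measured on a BioProfile Basic Analyzer. It was normalized to cell number and run time to give a rate (nmol lactate per million cells per hour), relative to DMSO. Statistics were one-way ANOVA with Dunnett's post-test against DMSO.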
As for `N#C/C(=C\c1cn(Cc2cc(C(F)(F)F)cc(C(F)(F)F)c2)c2ccccc12)C(=O)O`, the inhibition entry was “Active”.
Same read-out and setting: the result for `N#C/C(=C\c1cccc(C(F)(F)F)c1Cl)C(=O)O` reads “inactive”.
Same read-out and setting: the result for `CCOC(=O)/C(C#N)=C/c1cn(Cc2ccc(F)c(F)c2)c2ccccc12` reads “Active”; that for `N#C/C(=C\c1cn(Cc2cc(C(F)(F)F)cc(C(F)(F)F)c2)c2cccc(OCc3ccccc3)c12)C(=O)O`, “inactive”; that for `N#C/C(=C\c1cn(Cc2cc(C(F)(F)F)cc(C(F)(F)F)c2)c2cnccc12)C(=O)O`, “Active”.
Still for that read-out and setting: the result for `N#C/C(=C\c1cn(Cc2cc(C(F)(F)F)cc(C(F)(F)F)c2)c2nccc(Cl)c12)C(=O)O` reads “Active”; that for `COc1cccc2c1c(/C=C(\C#N)C(=O)O)cn2Cc1cc(C(F)(F)F)cc(C(F)(F)F)c1`, “Active”.
Consider `COc1ccc(-n2cc(/C=C(\C#N)C(=O)O)c3ccccc32)cc1`, for which the inhibition result is “Active”.
On the same count and under the same terms, in the case of `N#C/C(=C\c1ccc(F)cc1)C(=O)O` it was “inactive”.
On the same count and under the same terms, in the case of `N#C/C(=C\c1cn(Cc2cc(C(F)(F)F)cc(C(F)(F)F)c2)c2ccccc12)P(=O)(O)O` it was “inactive”; in that of `CCOC(=O)/C(C#N)=C/c1cn(Cc2cc(C(F)(F)F)cc(C(F)(F)F)c2)c2ncccc12`, “Active”; in that of `N#C/C(=C\c1cn(Cc2cc(C(F)(F)F)cc(C(F)(F)F)c2)c2ccc(Cl)cc12)C(=O)O`, “inactive”.
On to `CCOC(=O)/C(C#N)=C/c1cn(Cc2ccccc2)c2ccccc12`, for which the inhibition entry is “Active”.
Still for that read-out and setting: the result for `CCOC(=O)/C(C#N)=C/c1cn(C(=O)Cc2cc(C(F)(F)F)cc(C(F)(F)F)c2)c2ccccc12` reads “inactive”.
Turning to `CCOC(=O)/C(C#N)=C/c1cn(-c2ccccc2OC)c2ccccc12`, the inhibition entry is “Active”.
Take `N#C/C(=C\c1cn(Cc2cc(C(F)(F)F)cc(C(F)(F)F)c2)c2cccc(C(=O)O)c12)C(=O)O`: the inhibition entry is “inactive”.
The same measure, in the same setting: in the case of `CCOP(=O)(OCC)/C(C#N)=C/c1cn(Cc2cc(C(F)(F)F)cc(C(F)(F)F)c2)c2ccccc12` it was “Active”.
The same measure, in the same setting: in the case of `N#C/C(=C\c1cn(Cc2ccc(F)c(F)c2)c2ccccc12)C(=O)O` it was “Active”; in that of `N#CC(C#N)=Cc1cn(-c2ccccc2)c2ccccc12`, “inactive”; in that of `N#C/C(=C\c1ccc(C(F)(F)F)cc1)C(=O)O`, “inactive”.
As for `N#C/C(=C\c1cn(Cc2cc(C(F)(F)F)cc(C(F)(F)F)c2)c2cccc(C#N)c12)C(=O)O`, the inhibition result was “Active”.
On the same count and under the same terms, the result for `CCOC(=O)/C(C#N)=C/c1cn(Cc2ccc(F)cc2)c2ccccc12` reads “Active”; that for `COc1ccccc1-n1cc(/C=C(\C#N)C(=O)O)c2ccccc21`, “Active”; that for `CCOC(=O)/C(C#N)=C/c1c[nH]c2ccccc12`, “inactive”.
On the same count and under the same terms, the result for `N#C/C(=C\c1cn(Cc2cc(C(F)(F)F)cc(C(F)(F)F)c2)c2cccc(Cl)c12)C(=O)O` reads “Active”.
As to `N#C/C(=C\c1cn(-c2ccccc2)c2ccccc12)C(=O)O`, the inhibition result was “Active”.
Same read-out and setting: in the case of `N#C/C(=C\c1cn(Cc2cc(C(F)(F)F)cc(C(F)(F)F)c2)c2ncccc12)C(=O)O` it was “Active”.
The same measure, in the same setting: the result for `N#C/C(=C\c1ccccc1F)C(=O)O` reads “inactive”.
As for `N#C/C(=C\c1cn(Cc2ccccc2)c2ccccc12)C(=O)O`, the inhibition result is “Active”.
Same read-out and setting: the result for `N#C/C(=C\c1cn(Cc2cc(C(F)(F)F)cc(C(F)(F)F)c2)c2ccccc12)C(=O)N1CCOCC1` reads “Active”; that for `N#C/C(=C\c1cn(Cc2cc(C(F)(F)F)cc(C(F)(F)F)c2)c2cccnc12)C(=O)O`, “Active”.
`N#C/C(=C\c1cn(Cc2cc(C(F)(F)F)cc(C(F)(F)F)c2)c2nccc(Br)c12)C(=O)O`: the inhibition result is “Active”.
On the same count and under the same terms, the result for `N#C/C(=C\c1cn(Cc2ccc(F)c(F)c2)c2ccc(F)cc12)C(=O)O` reads “Active”; that for `CCOC(=O)/C(C#N)=C/c1cn(-c2ccccc2)c2ccccc12`, “inactive”.
Same read-out and setting: in the case of `N#C/C(=C\c1cn(Cc2cc(C(F)(F)F)cc(C(F)(F)F)c2)c2cccc(Br)c12)C(=O)O` it was “Active”; in that of `N#C/C(=C\c1ccc(O)cc1)C(=O)O`, “inactive”; in that of `CCOC(=O)/C(C#N)=C/c1cn(Cc2cc(C(F)(F)F)cc(C(F)(F)F)c2)c2ccccc12`, “Active”.
Still for that read-out and setting: the result for `N#C/C(=C\c1cn(Cc2cc(C(F)(F)F)cc(C(F)(F)F)c2)c2c(OCc3ccccc3)cccc12)C(=O)O` reads “Active”; that for `CC(C)(C)OC(=O)/C(C#N)=C/c1cn(Cc2cc(C(F)(F)F)cc(C(F)(F)F)c2)c2ccccc12`, “inactive”.
With `N#C/C(=C\c1cn(Cc2cc(C(F)(F)F)cc(C(F)(F)F)c2)c2cccc(F)c12)C(=O)O`, the inhibition result was “Active”.
Same read-out and setting: the result for `N#C/C(=C\c1ccccc1)C(=O)O` reads “inactive”; that for `CCOC(=O)/C(C#N)=C/c1cn(Cc2cc(C(F)(F)F)cc(C(F)(F)F)c2)c2cccc(Br)c12`, “Active”.
On to `N#C/C(=C\c1cn(Cc2cc(C(F)(F)F)cc(C(F)(F)F)c2)c2c(Cl)cccc12)C(=O)O`, for which the inhibition entry is “inactive”.
The same measure, in the same setting: the result for `CCOC(=O)/C(C#N)=C/c1cn(-c2ccc(OC)cc2)c2ccccc12` reads “Active”; that for `CCOP(=O)(OCC)/C(C#N)=C/c1cn(Cc2cc(C(F)(F)F)cc(C(F)(F)F)c2)c2ncccc12`, “Active”.
The same measure, in the same setting: in the case of `N#C/C(=C\c1cn(Cc2cc(F)cc(F)c2)c2cc(F)ccc12)C(=O)O` it was “Active”; in that of `N#C/C(=C\c1cn(Cc2cc(F)cc(F)c2)c2ccc(F)cc12)C(=O)O`, “Active”.
Still for that read-out and setting: the result for `N#C/C(=C\c1ccc(F)c(F)c1)C(=O)O` reads “inactive”; that for `N#C/C(=C\c1cn(Cc2cc(C(F)(F)F)cc(C(F)(F)F)c2)c2c(F)cccc12)C(=O)O`, “Active”; that for `N#C/C(=C\c1ccc(F)c(C(F)(F)F)c1)C(=O)O`, “inactive”.
Regarding `N#C/C(=C\c1cn(Cc2cc(C(F)(F)F)cc(C(F)(F)F)c2)c2cc(Cl)ccc12)C(=O)O`, the inhibition result is “inactive”.
The same measure, in the same setting: the result for `N#C/C(=C\c1cn(Cc2cc(C(F)(F)F)cc(C(F)(F)F)c2)c2ccccc12)C(N)=O` reads “Active”; that for `N#C/C(=C\c1ccc(F)cc1F)C(=O)O`, “inactive”.
Regarding `N#C/C(=C\c1cn(Cc2cc(C(F)(F)F)cc(C(F)(F)F)c2)c2cc(OCc3ccccc3)ccc12)C(=O)O`, the inhibition entry was “inactive”.
The same measure, in the same setting: in the case of `N#C/C(=C\c1cn(Cc2ccc(F)c(F)c2)c2cc(F)ccc12)C(=O)O` it was “Active”; in that of `N#C/C(=C\c1cc(C(F)(F)F)cc(C(F)(F)F)c1)C(=O)O`, “inactive”; in that of `N#CC(Cc1cn(-c2ccccc2)c2ccccc12)C(=O)O` (stereo unspecified), “inactive”.
The same measure, in the same setting: the result for `N#C/C(=C\c1c[nH]c2ccccc12)C(=O)O` reads “inactive”; that for `N#C/C(=C\c1cn(Cc2cc(F)cc(F)c2)c2ccccc12)C(=O)O`, “Active”; that for `CCOC(=O)/C(C#N)=C/c1cn(Cc2cc(F)cc(F)c2)c2ccccc12`, “Active”.
Regarding `CCOC(=O)C(=Cc1cn(-c2ccccc2)c2ccccc12)C(=O)O` (mixture of isomers), the inhibition entry was “inactive”.
Still for that read-out and setting: in the case of `CCOC(=O)/C(C#N)=C/c1cn(Cc2cc(C(F)(F)F)cc(C(F)(F)F)c2)c2cccc(F)c12` it was “Active”.
Same read-out and setting: the result for `Cc1ccc(/C=C(\C#N)C(=O)O)cc1F` reads “inactive”; that for `N#C/C(=C\c1cn(Cc2ccc(F)cc2)c2ccccc12)C(=O)O`, “Active”.
The same measure, in the same setting: the result for `COC(=O)/C(C#N)=C/c1cn(Cc2cc(C(F)(F)F)cc(C(F)(F)F)c2)c2ccccc12` reads “inactive”.

In a further data set the test system is MCF-10A. Put plainly: Inhibition of MPC in human MCF-10A cells assessed as increase in cellular lactate production incubated for 24 to 30 hrs. The class given is cell-based. The note with it: time 24-30 hrs. The procedure, abridged: as §1
On to `N#C/C(=C\c1cn(-c2ccccc2)c2ccccc12)C(=O)O`, for which the inhibition entry is “Dose-dependent effect”.

Another data set has as its system MCF-10A. In words: Toxicity in human MCF-10A cells assessed as reduction in cell viability incubated for 24 to 30 hrs. Format: cell-based. The note with it: time 24-30 hrs.
As for `N#C/C(=C\c1cn(Cc2cc(C(F)(F)F)cc(C(F)(F)F)c2)c2ccccc12)C(=O)N1CCOCC1`, the Activity entry is given as “Toxic”.
Same read-out and setting: the result for `N#C/C(=C\c1cn(Cc2cc(C(F)(F)F)cc(C(F)(F)F)c2)c2ccccc12)C(N)=O` reads “Toxic”.

Tested on in a further data set: not listed separately
In words: (§2) Inhibition of MPC in human MCF-10A cells assessed as reduction in oxygen consumption rate using pyruvate and malate and ADP. Format: cell-based.
Conditions: not given
In outline:
(§3)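 A Seahorse XF Analyzer measured the respiration of permeabilized MCF10A cells, with 5 mM pyruvate and 0.5 mM malate as substrates plus ADP (state 3). Cells received half-log doses from 3 nM to 10 µM. OCR (fmol O2 per cell per min) was measured in duplicate and normalized to cell number. IC50 was fitted from the dose-response.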
In general, IC50 refers to the concentration that inhibits the measured activity by half. With `N#C/C(=C\c1cn(Cc2cc(C(F)(F)F)cc(C(F)(F)F)c2)c2ccccc12)C(=O)O`, the IC50 was determined as 16.6 nM.
On to `N#C/C(=C\c1cn(Cc2cc(C(F)(F)F)cc(C(F)(F)F)c2)c2ncccc12)C(=O)O`, for which the IC50 was found to be 42.8 nM.

For another data set, the system named is MCF-10A. The data set is described as §2. The class given is cell-based.
Conditions: not given
In outline: as §3
Turning to `N#C/C(=C\c1cn(Cc2cc(C(F)(F)F)cc(C(F)(F)F)c2)c2ncccc12)C(=O)O`, the inhibition result was “Active”.

The next data set deals with Mus musculus. Put plainly: Stimulation of hair growth in C57BL/6J mouse shaved at postnatal day 50 during telogen-phase of hair cycle at 20 uM dosed topically to shaved back skin every other day for 2 weeks. Format: functional, organism-based.
Conditions: not given
The procedure, abridged:
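Wild-type C57BL/6J mice were shaved at postnatal day 50. They were treated topically every other day with about 300 µl of compound at 20 µM, suspended in Transderma Plo Ultramax gel, for up to 3 weeks; vehicle served as control. Pigmentation and hair growth (anagen entry) were photographed weekly. Mice were housed under defined pathogen-free conditions.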
Turning to `N#C/C(=C\c1cn(Cc2cc(C(F)(F)F)cc(C(F)(F)F)c2)c2ccccc12)C(=O)O`, the result was Active.
Same read-out and setting: in the case of `N#C/C(=C\c1cn(-c2ccccc2)c2cccc(Cl)c12)C(=O)O` it was “Active”; in that of `N#C/C(=C\c1cn(Cc2cc(C(F)(F)F)cc(C(F)(F)F)c2)c2cccc(Cl)c12)C(=O)O`, “Active”.
`N#C/C(=C\c1cn(Cc2cc(C(F)(F)F)cc(C(F)(F)F)c2)c2cccc(Br)c12)C(=O)O`: the outcome was Active.
Turning to `N#C/C(=C\c1cn(Cc2cc(C(F)(F)F)cc(C(F)(F)F)c2)c2cccc(F)c12)C(=O)O`, the outcome was Active.
